The record followed here is ChEMBL document CHEMBL1142707, “Bisaryloxime ethers as potent inhibitors of transthyretin amyloid fibril formation” (J Med Chem, 2005).

Assay [1] has as its target Transthyretin (Homo sapiens) (UniProt P02766). Put plainly: Binding stoichiometry to TTR in human blood plasma determined by antibody capture/HPLC method. Type of assay: cell-free. Summed up: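 Human blood plasma spiked to 10.8 µM test compound from a 2.16 mM DMSO stock and incubated 24 h at 37 °C. Plasma was precleared with plain Sepharose for 1 h at 4 °C, then split into three aliquots for anti-TTR antibody-resin capture (20 min, 4 °C) in 10 mM Tris pH 8.0, 140 mM NaCl. Resin washed, eluted with 100 mM triethylamine pH 11.5, eluate analysed by HPLC for compound:TTR stoichiometry.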

The target is the same in assay [2]. The experiment in a line: Percentage of WT-TTR (3.6 uM) amyloid fibril formation at pH 4.4 upon incubation with the compound (7.2 uM). Summed up:
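WT-TTR (7.2 µM, 0.4 mg/mL) in 10 mM phosphate pH 7.2, 100 mM KCl, 1 mM EDTA was preincubated 30 min at 37 °C with inhibitor added from a 1.44 mM DMSO stock. An equal volume of 200 mM acetate pH 4.2 brought the sample to pH 4.4 (3.6 µM TTR, 7.2 µM compound final). Left 72 h at 37 °C, vortexed, turbidity read at 350 and 400 or 500 nm. Run in duplicate or triplicate.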

In turn, `O=C(O)c1cccc(/C=N/Oc2cc(Cl)cc(Cl)c2)c1` returned a Binding stoichiometry in assay [1] of 0.56. Besides, the Formation in assay [2] turned out to be 3%.
The like results for `O=C(O)c1cccc(O/N=C/c2cc(Br)c(O)c(Br)c2)c1` were, in that order, < 0.5 and 0%.
On the same counts, the results for `Oc1c(I)cc(/C=N/Oc2cccc(C(F)(F)F)c2)cc1I` are 1.02 and 4%.
On the same counts, the results for `O=C(O)c1cccc(O/N=C/c2c(Cl)cccc2Cl)c1` are 0.71 and 1%.
For `O=C(O)c1cccc(/C=N/Oc2cccc(C(F)(F)F)c2)c1`, in assay [1], the Binding stoichiometry was < 0.5. Also, in assay [2], the Formation amounted to 9%.
As to `O=C(O)c1ccc(O/N=C/c2cc(Cl)cc(Cl)c2)cc1`, the Binding stoichiometry in assay [1] is 0.53. The Formation in assay [2] was found to be 9%.
Regarding `Oc1c(Br)cc(/C=N/Oc2cccc(C(F)(F)F)c2)cc1Br`, the Binding stoichiometry in assay [1] came out at 1.17. This molecule also displayed a Formation in assay [2] of 4%.
The like results for `O=C(O)c1cccc(/C=N/Oc2cc(F)cc(F)c2)c1` were, in that order, < 0.5 and 6%.
In assay [1], `Oc1c(I)cc(/C=N/Oc2cc(F)cc(F)c2)cc1I` returned a Binding stoichiometry of 1.83. Moreover, the Formation in assay [2] was found to be 3%.
On the same counts, the results for `O=C(O)c1cccc(/C=N/Oc2ccccc2C(F)(F)F)c1` are 1.07 and 6%.
With `O=C(O)c1ccc(/C=N/Oc2cc(F)cc(F)c2)cc1`, in assay [1], the Binding stoichiometry was < 0.5. The molecule further had a Formation in assay [2] of 9%.
In assay [2], `O=C(O)c1ccc(/C=N/Oc2cccc(C(F)(F)F)c2)cc1` yielded a Formation of 12%.
As for `O=C(O)c1ccccc1O/N=C/c1cc(I)c(O)c(I)c1`, the Binding stoichiometry in assay [1] is < 0.5. Moreover, the Formation in assay [2] was determined as 0%.
Regarding `O=C(O)c1ccccc1O/N=C/c1cc(F)cc(F)c1`, the Formation in assay [2] came out at 78%.
`Oc1c(Br)cc(/C=N/Oc2cc(F)cc(F)c2)cc1Br` displayed a Binding stoichiometry in assay [1] of 1.42. Further, the Formation in assay [2] came out at 3%.
`O=C(O)c1ccc(/C=N/Oc2cccc(C(=O)O)c2)cc1` yielded a Formation in assay [2] of 31%.
Take `Oc1c(Br)cc(/C=N/Oc2cc(Cl)cc(Cl)c2)cc1Br`: the Binding stoichiometry in assay [1] is 0.69. In addition, in assay [2], the Formation is 3%.
`FC(F)(F)c1cccc(O/N=C/c2ccccc2C(F)(F)F)c1` displayed a Formation in assay [2] of 83%.
The same measure, in the same setting: in the case of `Fc1cc(F)cc(O/N=C/c2cccc(C(F)(F)F)c2)c1` it was 86%.
Turning to `O=C(O)c1cccc(O/N=C/c2cc(Cl)cc(Cl)c2)c1`, the Binding stoichiometry in assay [1] was < 0.5. This molecule also came in with a Formation in assay [2] of 0%.
For `O=C(O)c1ccccc1/C=N/Oc1cc(Cl)cc(Cl)c1`, in assay [2], the Formation was 30%.
Still for that read-out and setting: in the case of `O=C(O)c1ccccc1/C=N/Oc1cccc(C(F)(F)F)c1` it was 84%; in that of `FC(F)(F)c1ccc(/C=N/Oc2cc(Cl)cc(Cl)c2)cc1`, 68%; in that of `FC(F)(F)c1cccc(O/N=C/c2c(Cl)cccc2Cl)c1`, 21%.
In the case of `FC(F)(F)c1ccc(/C=N/Oc2ccccc2)cc1`, the Formation in assay [2] came to 98%.
Same read-out and setting: in the case of `FC(F)(F)c1ccccc1/C=N/Oc1ccccc1C(F)(F)F` it was 83%; in that of `O=C(O)c1cccc(O/N=C/c2ccccc2C(=O)O)c1`, 94%; in that of `O=C(O)c1ccccc1/C=N/Oc1cc(F)cc(F)c1`, 84%.
As to `O=C(O)c1ccccc1O/N=C/c1c(Cl)cccc1Cl`, the Formation in assay [2] stood at 59%.
Same read-out and setting: under `Clc1cc(Cl)cc(/C=N/Oc2ccccc2)c1` stands 56%; under `O=C(O)c1cccc(O/N=C/c2ccc(C(F)(F)F)cc2)c1`, 83%; under `O=C(O)c1ccccc1O/N=C/c1ccc(C(F)(F)F)cc1`, 90%.
On to `FC(F)(F)c1cccc(/C=N/Oc2ccccc2)c1`, for which the Formation in assay [2] was determined as 92%.
`FC(F)(F)c1cccc(/C=N/Oc2cccc(C(F)(F)F)c2)c1`: in assay [2], the Formation turned out to be 83%.
`O=C(O)c1ccccc1O/N=C/c1cccc(C(F)(F)F)c1`: the Formation in assay [2] was 74%.
